{"data": "Results from different studies", "P2RX7": "P2X purinoceptor 7 (P2RX7, Homo sapiens, UniProt Q99572)", "Ptgs2": "Prostaglandin G/H synthase 2 (Ptgs2, Mus musculus, UniProt Q05769)", "JAK3": "Tyrosine-protein kinase JAK3 (JAK3, Homo sapiens, UniProt P52333)", "MET": "Hepatocyte growth factor receptor (MET, Homo sapiens, UniProt P08581)", "IDE": "Insulin-degrading enzyme (IDE, Homo sapiens, UniProt P14735)", "KCNA5": "Potassium voltage-gated channel subfamily A member 5 (KCNA5, Homo sapiens, UniProt P22460)", "crk3": "crk3 (Leishmania mexicana, UniProt O15851)", "HDAC3": "Histone deacetylase 3 (HDAC3, Homo sapiens, UniProt O15379)", "gag-pol integrase": "Gag-Pol polyprotein, integrase (gag-pol, Human immunodeficiency virus 1, UniProt P12497)", "note": "Each line is one published result; the experiments were not run side by side."}
{"SMILES": "COc1ccc(-c2n[nH]c(=S)o2)cc1", "target": "P2RX7", "assay": "calcium signal, antagonist", "IC50 [nM]": 8290}
{"SMILES": "O=C(O)CC1=C/C(=C\\c2cccc(-c3ccc(F)cc3)n2)c2ccc(F)cc21", "target": "Ptgs2", "assay": "enzyme activity, inhibitor", "IC50 [nM]": 670}
{"SMILES": "CCCN(CCC)S(=O)(=O)c1ccc(-c2n[nH]c(=S)o2)cc1", "target": "P2RX7", "assay": "calcium signal, antagonist", "IC50 [nM]": 6110}
{"SMILES": "Oc1c2ccccc2c2c3c(cccc13)N=N2", "target": "JAK3", "assay": "enzyme activity, inhibitor", "IC50 [nM]": 344}
{"SMILES": "Cc1cc(Oc2ccc(NC(=O)c3cc(-c4cccs4)no3)cc2F)c2nncn2n1", "target": "MET", "assay": "enzyme activity, inhibitor, mobility shift", "IC50 [nM]": 540}
{"SMILES": "CC(C(=O)O)c1cccc(C(=O)c2ccccc2)c1 (stereo not drawn)", "target": "Ptgs2", "assay": "enzyme activity, inhibitor", "IC50 [nM]": 720}
{"SMILES": "CC(C)C[C@H](NC(=O)[C@H](Cc1ccccc1)NC(=O)[C@H](Cc1ccc(O)cc1)NC(=O)CNC(=O)[C@H](CCCNC(=N)N)NC(=O)[C@H](CO)NC(=O)[C@H](CCC(N)=O)NC(=O)[C@H](CO)NC(=O)[C@H](C)NC(=O)[C@H](Cc1ccccc1)NC(=O)[C@@H]1CCCN1C(=O)[C@H](CO)NC(=O)[C@H](CCC(N)=O)NC(=O)[C@H](Cc1ccccc1)NC(=O)[C@H](CCC(=O)O)NC(=O)[C@H](CCC(=O)O)NC(=O)[C@H](CC(=O)O)NC(=O)[C@@H](NC(=O)[C@H](CCCNC(=N)N)NC(=O)[C@@H](N)Cc1ccccc1)C(C)C)C(=O)N[C@@H](Cc1ccccc1)C(=O)N[C@@H](CCCNC(=N)N)C(=O)N1CCC[C@H]1C(=O)N[C@@H](CCCNC(=N)N)C(=O)N[C@@H](CC(N)=O)C(N)=O", "target": "Neuromedin-U receptor 2 (NMUR2, Homo sapiens, UniProt Q9GZQ4)", "assay": "ligand displacement, radioligand", "conditions": "cell membranes", "IC50 [nM]": 0.22}
{"SMILES": "NC(=O)[C@H](Cc1c[nH]cn1)NC(=O)CN(CC(=O)O)Cc1ccccc1", "target": "IDE", "assay": "enzyme activity, inhibitor, fluorescence", "IC50 [nM]": 1400}
{"SMILES": "CC(C)n1nc(-c2ccc3c(c2)sc2ccccc23)c2c(N)ncnc21", "target": "Calmodulin-domain protein kinase 1, putative (Cryptosporidium parvum, UniProt A3FQ16)", "assay": "enzyme activity, inhibitor", "IC50 [nM]": "> 3000"}
{"SMILES": "CN1CCN(c2ccc(Nc3ncc4cc(C#N)c(=O)n(C5CCCC5)c4n3)cc2)CC1", "target": "Serine/threonine-protein kinase Nek9 (NEK9, Homo sapiens, UniProt Q8TD19)", "assay": "enzyme activity, inhibitor", "IC50 [nM]": 399}
{"SMILES": "Cc1cnc(-c2ccc(-c3ccc(NC(=O)Nc4c(F)cc(F)cc4F)cc3F)c3c2C(=O)NC3)[nH]1", "target": "MET", "assay": "enzyme activity, inhibitor", "IC50 [nM]": 13.6}
{"SMILES": "Cc1ccc(C(=O)Nc2ccc(Oc3cc4cnn(C)c4cc3-c3cn[nH]c3)c(F)c2)c(=O)n1-c1ccc(F)cc1", "target": "Macrophage colony-stimulating factor 1 receptor (CSF1R, Homo sapiens, UniProt P07333)", "assay": "enzyme activity, inhibitor, radiometric", "IC50 [nM]": 32}
{"SMILES": "O=C(O)C(CCC(c1ccccc1)(c1ccccc1)c1ccccc1)NCc1ccccc1 (racemic)", "target": "Kinesin-like protein KIF11 (KIF11, Homo sapiens, UniProt P52732)", "assay": "ATPase activity, inhibitor", "IC50 [nM]": "> 49200"}
{"SMILES": "C[C@H]1C[C@@H](N2C(=N)N[C@](C)(c3cccc(Nc4ccc(C5CC5)nc4)c3Cl)CC2=O)CCO1", "target": "KCNA5", "assay": "ion current, inhibitor, patch clamp", "IC50 [nM]": 4620}
{"SMILES": "CNC(=O)c1cc2c(Oc3ccc(NC(=O)C4(C(=O)Nc5ccc(F)cc5)CC4)cc3)ccnc2cc1OC", "target": "Hepatocyte growth factor receptor (MET, Homo sapiens, UniProt P08581, D1228H)", "assay": "enzyme activity, inhibitor, radiometric", "IC50 [nM]": 4}
{"SMILES": "CC(C)(C)OC(=O)[C@H](Cc1c[nH]cn1)NC(=O)CN(CC(=O)O)Cc1ccccc1", "target": "IDE", "assay": "enzyme activity, inhibitor, fluorescence", "IC50 [nM]": 800}
{"SMILES": "COC(=O)c1ccc(NC(=O)NC2=CC(=O)CC(C)(C)C2)cc1", "target": "crk3", "assay": "enzyme activity, inhibitor, radiometric", "IC50 [nM]": 3300}
{"SMILES": "Cc1cc(Oc2ccc(NC(=O)c3sc(-c4ccccc4)nc3C)cc2)c2nncn2n1", "target": "MET", "assay": "enzyme activity, inhibitor, mobility shift", "IC50 [nM]": 880}
{"SMILES": "CCCC[C@H](NC(=O)C1CN(C)C1)c1ncc(-c2cc3ccccc3nc2OC)[nH]1", "target": "HDAC3", "assay": "enzyme activity, inhibitor", "IC50 [nM]": 16}
{"SMILES": "FC(F)(F)c1cccc(-c2nnc(S)o2)c1", "target": "P2RX7", "assay": "calcium signal, antagonist", "IC50 [nM]": 1500}
{"SMILES": "Cc1cc(Oc2ccc(NC(=O)c3sc(-c4ccccc4)nc3C)cc2F)c2nncn2n1", "target": "MET", "assay": "enzyme activity, inhibitor, mobility shift", "IC50 [nM]": 630}
{"SMILES": "COC(=O)CN(CC(=O)N[C@@H](Cc1c[nH]cn1)C(=O)OC)Cc1ccccc1", "target": "IDE", "assay": "enzyme activity, inhibitor, fluorescence", "IC50 [nM]": "> 100000"}
{"SMILES": "Cc1nc2ccc(Br)cc2c(-c2ccc(Cl)cc2)c1C(OC(C)(C)C)C(=O)O (stereo not drawn)", "target": "gag-pol integrase", "assay": "enzyme activity, inhibitor, TR-FRET", "IC50 [nM]": 120}
{"SMILES": "CC/C=C\\C/C=C\\C/C=C\\C/C=C\\C/C=C\\CCCC(=O)O", "target": "POLE (Homo sapiens, UniProt Q07864)", "assay": "enzyme activity, inhibitor", "IC50 [nM]": 35000}
{"SMILES": "O=C(Nc1ccccc1OS(=O)(=O)c1ccc([N+](=O)[O-])cc1)c1ccc2ncccc2c1", "target": "P2RX7", "assay": "calcium signal, antagonist", "IC50 [nM]": 1810}
{"SMILES": "O=C(O)CN(CCCc1ccccc1)CC(=O)N[C@@H](Cc1c[nH]cn1)C(=O)NCc1ccccc1", "target": "IDE", "assay": "enzyme activity, inhibitor, fluorescence", "IC50 [nM]": 400}
{"SMILES": "CC[C@H](C)[C@H](NC(C)=O)C(=O)N[C@@H](CCC(=O)O)C(=O)N[C@H](C(=O)N[C@H](C=O)CC(=O)O)[C@@H](C)O", "target": "Caspase-9 (CASP9, Homo sapiens, UniProt P55211)", "assay": "enzyme activity, inhibitor", "IC50 [nM]": 21.7}
{"SMILES": "O=C(Nc1ccn(Cc2ccc(O)cc2C(F)(F)F)n1)c1c(F)cccc1F", "target": "KCNA5", "assay": "ion current, inhibitor", "IC50 [nM]": "> 10000"}
{"SMILES": "CCCCCCCCCCC[C@@H](C[C@@H]1OC(=O)[C@H]1CCCCCC)OC(=O)[C@H](CC(C)C)NC=O", "target": "Lysosomal acid lipase/cholesteryl ester hydrolase (LIPA, Homo sapiens, UniProt P38571)", "assay": "enzyme activity, inhibitor", "IC50 [nM]": 168}
{"SMILES": "CC1(COc2ccc(CC3SC(=O)NC3=O)cc2)CCCCC1 (stereo not drawn)", "target": "Peroxisome proliferator-activated receptor alpha (PPARA, Homo sapiens, UniProt Q07869)", "assay": "ligand displacement, TR-FRET", "IC50 [nM]": 377000}
{"SMILES": "CC(C)C[C@H]1CC(=O)N[C@@H](C)C(=O)N[C@@H](CCCCCC(=O)O)C(=O)N[C@@H](Cc2c[nH]c3ccccc23)C(=O)N1", "target": "HDAC3", "assay": "enzyme activity, inhibitor", "IC50 [nM]": 600}
{"SMILES": "COc1cccc(F)c1Cn1cnc(-c2ccc(F)cc2)c1-c1ccncc1", "target": "TGF-beta receptor type-1 (TGFBR1, Homo sapiens, UniProt P36897)", "assay": "cell-free assay, TR-FRET", "IC50 [nM]": 1230}
{"SMILES": "O=C(O)[C@H](Cc1ccccc1)NC(=O)C1(c2ccccc2)CCN(S(=O)(=O)c2ccccc2)CC1", "target": "gag-pol integrase", "assay": "enzyme activity, inhibitor, TR-FRET", "IC50 [nM]": 189000}
{"SMILES": "Cc1noc([C@H](Cc2c[nH]cn2)NC(=O)CN(CCCc2ccccc2)CC(=O)O)n1", "target": "IDE", "assay": "enzyme activity, inhibitor, fluorescence", "IC50 [nM]": 500}
{"SMILES": "O=C(Nc1cc(-c2ccc(Cl)cc2)[nH]n1)c1cccnc1", "target": "crk3", "assay": "enzyme activity, inhibitor, radiometric", "IC50 [nM]": 2400}
{"SMILES": "CN(C)C(=O)[C@H](Cc1c[nH]cn1)NC(=O)CN(CC(=O)O)Cc1ccccc1", "target": "IDE", "assay": "enzyme activity, inhibitor, fluorescence", "IC50 [nM]": 6900}
{"SMILES": "CC(C)(C)n1nc(-c2cnc3cc(OC4CC4)ccc3c2)c(C(N)=O)c1N", "target": "JAK3", "assay": "cell-free assay", "IC50 [nM]": "> 10000"}
{"SMILES": "COc1ccc(S(=O)(=O)N2Cc3cc(O)c(O)cc3CC2C(=O)NO)cc1 (stereo not drawn)", "target": "Interstitial collagenase (MMP1, Homo sapiens, UniProt P03956)", "assay": "enzyme activity, inhibitor", "IC50 [nM]": 10000}
{"SMILES": "COC(=O)[C@H](Cc1c[nH]cn1)NC(=O)CN(CC(=O)O)Cc1ccc(C(F)(F)F)cc1", "target": "IDE", "assay": "enzyme activity, inhibitor, fluorescence", "IC50 [nM]": 2000}
{"SMILES": "CCOC(=O)CC1=C/C(=C\\c2ccc(-c3ccccc3)cc2)c2ccc(F)cc21", "target": "Ptgs2", "assay": "enzyme activity, inhibitor", "IC50 [nM]": "~10000"}
{"SMILES": "CC(C)OC(=O)[C@H](Cc1c[nH]cn1)NC(=O)CN(CC(=O)O)Cc1ccccc1", "target": "IDE", "assay": "enzyme activity, inhibitor, fluorescence", "IC50 [nM]": 300}
{"SMILES": "Cc1ccc(-n2nc(C(C)(C)C)cc2NC(=O)Nc2ccc(OCCN3CCOCC3)c3ccccc23)cc1", "target": "KCNA5", "assay": "ion current, inhibitor", "IC50 [nM]": 1100}
{"SMILES": "COc1ccc2c(Oc3ccc4c(C(=O)Nc5ccccc5N)cccc4c3)ccnc2c1", "target": "MET", "assay": "enzyme activity, inhibitor", "IC50 [nM]": "> 500"}
{"SMILES": "O=C(O)[C@H](Cc1ccc2ccccc2c1)NC(=O)C1(c2ccc3ccccc3c2)CCN(S(=O)(=O)c2ccccc2)CC1", "target": "gag-pol integrase", "assay": "enzyme activity, inhibitor, TR-FRET", "IC50 [nM]": 54700}
{"SMILES": "O=C(Nc1ccccc1OS(=O)(=O)c1cccs1)c1ccc2ncccc2c1", "target": "P2RX7", "assay": "calcium signal, antagonist", "IC50 [nM]": 2480}
